Measured values gathered from unrelated publications.
Lines come from different studies, so protocols differ.
Target: Serine/threonine-protein kinase Nek9 (NEK9, Homo sapiens, UniProt Q8TD19)
One construct used (Q8TD19 1-979): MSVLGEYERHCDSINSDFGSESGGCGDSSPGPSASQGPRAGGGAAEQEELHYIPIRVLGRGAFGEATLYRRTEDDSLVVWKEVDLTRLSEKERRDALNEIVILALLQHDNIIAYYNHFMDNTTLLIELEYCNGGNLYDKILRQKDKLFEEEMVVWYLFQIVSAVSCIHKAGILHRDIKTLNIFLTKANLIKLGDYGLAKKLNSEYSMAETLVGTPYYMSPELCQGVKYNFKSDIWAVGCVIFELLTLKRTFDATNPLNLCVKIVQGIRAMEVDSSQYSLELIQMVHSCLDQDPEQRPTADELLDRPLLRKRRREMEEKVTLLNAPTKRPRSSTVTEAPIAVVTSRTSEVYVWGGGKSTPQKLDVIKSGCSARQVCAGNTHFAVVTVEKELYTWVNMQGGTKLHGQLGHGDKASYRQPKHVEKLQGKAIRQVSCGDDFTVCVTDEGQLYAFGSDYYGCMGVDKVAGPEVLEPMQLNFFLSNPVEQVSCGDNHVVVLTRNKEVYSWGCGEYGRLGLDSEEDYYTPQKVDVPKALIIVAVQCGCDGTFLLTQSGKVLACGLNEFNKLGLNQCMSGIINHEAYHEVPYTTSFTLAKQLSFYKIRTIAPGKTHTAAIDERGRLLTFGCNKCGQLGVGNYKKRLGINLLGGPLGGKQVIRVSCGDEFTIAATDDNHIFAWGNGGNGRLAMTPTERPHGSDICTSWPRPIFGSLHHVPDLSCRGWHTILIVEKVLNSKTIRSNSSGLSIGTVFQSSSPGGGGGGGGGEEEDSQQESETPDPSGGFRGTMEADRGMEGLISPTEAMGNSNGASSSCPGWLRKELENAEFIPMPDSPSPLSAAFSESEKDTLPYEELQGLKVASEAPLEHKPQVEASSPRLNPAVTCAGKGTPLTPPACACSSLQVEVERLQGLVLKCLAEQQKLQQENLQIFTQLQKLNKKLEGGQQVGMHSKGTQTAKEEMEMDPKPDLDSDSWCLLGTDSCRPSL

Structure (SMILES)	effect on	method	concentration	remaining binding [%]
C[C@H](c1ccc(F)cc1)N(Cc1cccc(C(=O)O)c1)C(=O)c1cnc2ccccc2c1	cell-free assay	competition with immobilised ligand	1 µM	100
C[C@H]1CCN(c2nccc(-c3cnn4ncccc34)n2)C1	binding	–	1 µM	100
O=C(NCC1CCOCC1)c1n[nH]cc1NC(=O)c1c(F)cccc1F	binding	competition with immobilised ligand	1 µM	92
CN(C)c1nccc(-c2cnn3ncccc23)n1	binding	–	1 µM	100
CNC(=O)[C@@H]1CC[C@@H](n2c(-c3ccc4cnccc4c3)nc3ccc(C(=O)NCc4cccc(C(N)=O)c4)cc32)C1	binding	competition with immobilised ligand	1 µM	100
CN(C)c1ncc(F)c(-c2cnn3ncccc23)n1	binding	–	1 µM	100
O=C(c1ccc(Nc2nccc(-c3cc4ccccc4s3)n2)cc1)N1CCC(N2CCCC2)CC1	binding	competition with immobilised ligand	1 µM	100
COc1cnc(Nc2cccc(S(N)(=O)=O)c2)nc1N1CCN(c2ccccc2)C(=O)C1	binding	competition with immobilised ligand	1 µM	99
CC(=O)Nc1c(C(C)=O)c(=O)n(C)c2nc(-c3ccc(Cl)cc3Cl)c(-c3ccc(Cl)cc3)cc12	cell-free assay	competition with immobilised ligand	1 µM	100
O=C(NCCCN1CCOCC1)c1ccc(Nc2ncc(Cl)c(-c3ccc(Cl)s3)n2)cc1	binding	competition with immobilised ligand	1 µM	13
O=C1NC(c2ccccn2)Sc2ccccc21 (stereo not shown)	cell-free assay	competition with immobilised ligand	1 µM	75
Cc1cnc(Nc2ccc(C(=O)N3CCC(N4CCCC4)CC3)cc2)nc1-c1cc2ccccc2s1	binding	competition with immobilised ligand	1 µM	14
CN(c1nccc(-c2cnn3ncccc23)n1)C1CC1	binding	–	1 µM	100
CCN1CCN(Cc2ccc(C(=O)Nc3ccc(C)c(Oc4ccc5c(c4)CC(=O)N5)c3)cc2C(F)(F)F)CC1	binding	competition with immobilised ligand	1 µM	100
C=CC(=O)N1CCC(C(=O)NCC(=O)N2CCN(c3nc(-c4cnc(N)nc4C(F)F)nc(N4CCOCC4)n3)CC2)CC1	binding	competition with immobilised ligand	1 µM	100
CN(CCCC(F)(F)F)c1nccc(-c2cnn3ncccc23)n1	binding	–	1 µM	100
Cc1cc(-n2nc(Cc3cc(F)cc(C(F)(F)F)c3)nc2C)ccc1C(N)=O	cell-free assay	competition with immobilised ligand	1 µM	100
c1cncc(-c2cccc(Nc3nccc(NC4CCCCC4)n3)c2)c1	binding	competition with immobilised ligand	10 µM	95
NS(=O)(=O)c1cc(NC(=O)C2(c3ccccc3Cl)CC2)ccc1Oc1cccc(Cl)c1	cell-free assay	competition with immobilised ligand	1 µM	94
C[C@@H](c1ccc(-n2cnc3c(N)ncnc32)cc1)N1CCc2nn(C)c(Cc3ccccc3)c2C1=O	binding	competition with immobilised ligand	0.1 µM	94
F[C@@H]1CCN(c2nccc(-c3cnn4ncccc34)n2)C1	binding	–	1 µM	100
CN(C)C(=O)Cn1cc(-c2nc([C@@](C)(c3ccc(-c4cnc(N)nc4)cc3)C3CC3)no2)cn1	cell-free assay	competition with immobilised ligand	1 µM	95
